Published values collected from several papers.

C[C@@H]1CC[C@@H]([C@](C)(O)CNCc2cccc3ccccc23)[C@H](OCc2ccccc2)C1 gave an inhibition of 61% (MDA-MB-231; cell growth or viability, MTT; 30 µM, 72 h).
O=C(O)CO/N=c1\cc2n(-c3ccc(Cl)cc3)c3ccccc3nc-2cc1Nc1ccc(Cl)cc1 has an MIC of 1.88 µM (Neisseria gonorrhoeae; microbial growth; ATCC49226).
For COC1=CC(=O)c2ccccc2C1=O, the MIC was 6.25 µg/mL (Lodderomyces parapsilosis; microbial growth, broth dilution; ATCC22019; 24 h).
C[C@@H]1CC[C@@H]([C@](O)(CNCc2cccc3ccccc23)COCc2ccccc2)[C@H](OCc2ccccc2)C1 has an inhibition of 98% (MDA-MB-231; cell growth or viability, MTT; 30 µM, 72 h).
O=C(CO/N=c1\cc2n(-c3ccc(Cl)cc3)c3ccccc3nc-2cc1Nc1ccc(Cl)cc1)NCc1ccc2c(c1)CCO2 has an MIC of 15 µM (Neisseria gonorrhoeae; microbial growth; ATCC49226).
C[C@@H]1[C@H](O)[C@@H](C)/C=C/C=C/C=C/C=C/C=C/C=C/C=C/[C@H](O[C@@H]2O[C@H](C)[C@@H](O)[C@H](N)[C@@H]2O)C[C@@H]2O[C@](O)(C[C@@H](O)C[C@@H](O)[C@H](O)CC[C@@H](O)C[C@@H](O)CC(=O)O[C@H]1C)C[C@H](O)[C@H]2C(=O)O gave an MIC of 2 µg/mL (Lodderomyces parapsilosis; microbial growth, broth dilution; ATCC22019; 24 h).
Cc1c(Cc2ccccc2)c(=O)oc2c(C)c(OCC(=O)NN=Cc3ccccc3)ccc12 gave a viability of 17.6% (MDA-MB-231; cell growth or viability, MTT; 62.5 µg/mL).
With COc1ccc(COC[C@@](O)(CNCc2ccccc2)[C@@H]2CC[C@@H](C)C[C@H]2OCc2ccc(OC)cc2)cc1 the inhibition was 99.5% (MDA-MB-231; cell growth or viability, MTT; 10 µM, 72 h).
The MIC of O=C(O)CNC(=O)CO/N=c1\cc2n(-c3ccc(Cl)cc3)c3ccccc3nc-2cc1Nc1ccc(Cl)cc1 is reported as 1.88 µM (Neisseria gonorrhoeae; microbial growth; ATCC49226).
For CCc1c(C)c2ccc(OCC=Cc3ccccc3)c(C)c2oc1=O, the viability was 13% (MDA-MB-231; cell growth or viability, MTT; 500 µg/mL).
With C=CCO/N=c1\cc2n(-c3ccc(Cl)cc3)c3ccccc3nc-2cc1Nc1ccc(Cl)cc1 the MIC was 15 µM (Neisseria gonorrhoeae; microbial growth; ATCC49226).
Cc1c(Cc2ccccc2)c(=O)oc2c(C)c(OCC(=O)NN=Cc3ccc([N+](=O)[O-])cc3)ccc12 gave a viability of 37.2% (MDA-MB-231; cell growth or viability, MTT; 31.25 µg/mL).
The inhibition of C[C@@H]1CC[C@@H]([C@](O)(CNCc2ccc(F)cc2)COCc2ccc(F)cc2)[C@H](OCc2ccc(F)cc2)C1 is reported as 88.9% (MDA-MB-231; cell growth or viability, MTT; 10 µM, 72 h).
With Cc1c(Cc2ccccc2)c(=O)oc2c(C)c(OCC(=O)NN=Cc3ccc(Cl)cc3)ccc12 the viability was 21.2% (MDA-MB-231; cell growth or viability, MTT; 250 µg/mL).
For CC(C)/N=c1\cc2n(-c3ccc(Cl)cc3)c3ccccc3nc-2cc1Nc1ccc(Cl)cc1, the MIC was 0.94 µM (Neisseria gonorrhoeae; microbial growth; ATCC49226).
